# Assay results: PubChem BioAssay AID2611 (Broad Institute, 2010)
# System: BJeLR fibroblasts viability, Alamar Blue fluorescence, 48 h
# Test: cytotoxicity toward RAS-dependent BJ-TERT fibroblasts, dose response, cell-based, alamar blue fluorescence, powder samples (AID 2611)
# Summary of the method: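 Read-out: viable cell number from alamar blue conversion signal. Compound dosing: twofold serial dilution series, 0.01 to 5.33 µg/mL compound. Times: 48 h compound exposure, then ~16 h alamar blue incubation. Measured by: Alamar blue fluorescence, excitation 544 nm, emission 590 nm.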
row,Structure (SMILES),EC50 [µM]
1,COc1ccc(CN(CCC(c2ccccc2)c2ccc(OC(C)C)cc2)C(=O)CCl)cc1OC (centres undefined),2.71
2,CCOc1ccc(Nc2nc(N)nc(CCl)n2)cc1,2.89
3,Cc1ccc(N(C(=O)CCl)C(C(=O)NC2CCCCC2)c2cccnc2)cc1C (centres undefined),2.27
4,COc1ccc(C(C(=O)NC2CCCCC2)N(C(=O)CCl)c2ccc(C)cc2)cc1 (centres undefined),7.65
5,COc1ccc(C(C(=O)NC2CCCCC2)N(C(=O)CCl)c2cccc(Cl)c2)cc1 (centres undefined),3.36
6,COc1cccc(N(C(=O)CCl)C(C(=O)NCCc2ccccc2)c2cccs2)c1 (centres undefined),3.2
7,CCCCCCCN(C(=O)CCl)c1cccc(C)c1,5.74
8,COc1ccc(N(C(=O)CCl)C(C(=O)NCCc2ccccc2)c2cccs2)cc1 (centres undefined),2.26
9,C=CCOc1ccccc1CN(C(=O)CCl)c1ccc2c(c1)OCO2,18.6
10,Nc1nc(CCl)nc(Nc2ccc3ccccc3c2)n1,2.06
11,COc1ccc(N(C(=O)CCl)C(C(=O)NCCc2ccccc2)c2cccs2)cc1Cl (centres undefined),2.43
12,O=C(CCl)N=c1sccn1Cc1ccccc1Cl,12.1
13,Cc1ccc(C2CC(c3cccs3)=NN2C(=O)CCl)cc1 (centres undefined),4.62
14,COC(=O)[C@@H]1Cc2c([nH]c3ccccc23)C(C)(C)N1C(=O)CCl,6.2
